Data taken from ChEMBL document CHEMBL1135820, “A sorbitol dehydrogenase inhibitor of exceptional in vivo potency with a long duration of action: 1-(R)-[4-[4-(4,6-dimethyl[1,3,5]triazin-2-yl)- 2R,6S-dimethylpiperazin-1-yl]pyrimidin-2-yl]ethanol” (J Med Chem, 2002).

Legend:
[1] = system: Rattus norvegicus; experiment: Concentration required for […] inhibition of lower sciatic nerve fructose that became elevated in diabetic nerve in streptozotocin diabetic in vivo rat model; type: functional
[2] = target: T1, Sorbitol dehydrogenase (Homo sapiens, UniProt Q00796); experiment: Concentration required for 50% for in vitro activity against human SDH (sorbitol dehydrogenase)
T1 sequence (Q00796 whole entry): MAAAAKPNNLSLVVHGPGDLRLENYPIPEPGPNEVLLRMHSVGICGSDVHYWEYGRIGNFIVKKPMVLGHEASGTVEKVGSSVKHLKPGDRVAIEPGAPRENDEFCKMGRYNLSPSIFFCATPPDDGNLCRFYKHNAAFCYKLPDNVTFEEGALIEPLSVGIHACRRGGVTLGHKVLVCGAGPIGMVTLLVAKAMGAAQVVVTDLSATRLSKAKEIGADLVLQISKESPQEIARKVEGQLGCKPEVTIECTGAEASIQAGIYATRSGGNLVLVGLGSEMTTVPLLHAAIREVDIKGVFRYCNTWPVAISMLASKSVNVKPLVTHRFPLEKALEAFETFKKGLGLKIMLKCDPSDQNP

[3] = target: T2, Sorbitol dehydrogenase (Rattus norvegicus, UniProt P27867); experiment: Concentration required for 50% in vitro activity against rat SDH (sorbitol dehydrogenase)
T2 sequence (P27867 whole entry): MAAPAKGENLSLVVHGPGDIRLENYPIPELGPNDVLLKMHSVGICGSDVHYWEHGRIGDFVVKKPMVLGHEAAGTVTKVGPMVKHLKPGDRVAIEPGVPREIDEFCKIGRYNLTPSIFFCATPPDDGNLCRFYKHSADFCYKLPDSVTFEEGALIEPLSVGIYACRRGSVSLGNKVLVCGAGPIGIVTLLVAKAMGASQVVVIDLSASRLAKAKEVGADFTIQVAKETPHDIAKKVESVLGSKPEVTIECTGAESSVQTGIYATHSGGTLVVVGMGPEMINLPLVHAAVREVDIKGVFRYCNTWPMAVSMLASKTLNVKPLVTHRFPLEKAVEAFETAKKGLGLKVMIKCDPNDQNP

[4] = organism: Rattus norvegicus; experiment: % Ability to inhibit lower sciatic nerve fructose that became elevated in diabetic nerve in streptozotocin diabetic rat model at 0.05 mpk; type: functional
Outline: (§1)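 Chronically diabetic rats were dosed at 0.05 or 1 mg/kg in a chronic test. Sciatic nerve fructose was measured and reported as percent inhibition of the diabetes-induced fructose elevation in sciatic nerve.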

[5] = target: T3, Sorbitol dehydrogenase (Rattus norvegicus) (UniProt P27867); experiment: In vitro inhibitory activity against rat sorbitol dehydrogenase and concentration that cause 90% inhibition was reported
T3 sequence (whole entry): T2 sequence (P27867 whole entry)

[6] = pKa value was reported; type: physicochemical
[7] = target: T1, Sorbitol dehydrogenase; experiment: Concentration required for 50% in vitro activity against human SDH (sorbitol dehydrogenase)
[8] = target: T3, Sorbitol dehydrogenase (Rattus norvegicus)
[9] = system: Rattus norvegicus; experiment: % Ability to inhibit lower sciatic nerve fructose that became elevated in diabetic nerve in streptozotocin diabetic rat model at 1 mg/kg; type: functional; outline: as §1

Row | Compound | ED90 [1] [mg/kg] | IC50 [2] [nM] | IC50 [3] [nM] | further results
1 | Cc1ncnc(N2C[C@@H](C)N(c3ccnc([C@@H](C)O)n3)[C@@H](C)C2)n1 | 0.3 | 7 | 5 | 
2 | C[C@@H]1CN(c2ccnc(N3CCN(C)CC3)n2)C[C@H](C)N1c1ccnc([C@@H](C)O)n1 | 1 | 4 | 6 | 
3 | C[C@@H]1CN(c2ncnc(-c3ccccc3)n2)C[C@H](C)N1c1ccnc([C@@H](C)O)n1 | 1 | 7 | 10 | 
4 | Cc1nc(C)nc(N2C[C@@H](C)N(c3ccnc([C@@H](C)O)n3)[C@@H](C)C2)n1 (stereo in doubt; 16a) |  | 16 | 9 | Ability [4]: 56%
5 | Cc1cn(-c2nccc(N3C[C@@H](C)N(c4ccnc([C@@H](C)O)n4)[C@@H](C)C3)n2)cn1 | 1 | 13 | 11 | 
6 | Cc1cn(-c2nccc(N3C[C@@H](C)N(c4ccnc([C@@H](C)O)n4)[C@@H](C)C3)n2)c(C)n1 | 1 | 4 | 7 | 
7 | C[C@H](O)c1nccc(N2[C@H](C)CN(c3ccnc(N4CCN(C)CC4)n3)C[C@@H]2C)n1 |  |  | 32 | 
8 | Cc1nc(C)nc(N2C[C@@H](C)N(c3ccnc([C@@H](C)O)n3)[C@@H](C)C2)n1 (stereo in doubt; 16) [listing 1 of 2 here] |  |  |  | IC90 [5]: 10 nM
9 | Cc1nc(C)nc(N2C[C@@H](C)N(c3ccnc([C@@H](C)O)n3)[C@@H](C)C2)n1 (stereo in doubt; 16) [listing 2 of 2 here] | 0.05 | 5 | 4 | pKa [6]: 6.2
10 | C[C@H](O)c1nccc(N2C[C@@H](C)N(c3ccnc([C@@H](C)O)n3)[C@@H](C)C2)n1 | 2 |  | 11 | pKa [6]: 6.8; IC50 [7]: 10 nM; IC90 [8]: 31 nM
11 | Cc1nc(CO)nc(N2C[C@@H](C)N(c3ccnc([C@@H](C)O)n3)[C@@H](C)C2)n1 |  |  | 20 | Ability [9]: 65%
12 | Cc1nc(-c2ccccc2)nc(N2C[C@@H](C)N(c3ccnc([C@@H](C)O)n3)[C@@H](C)C2)n1 |  | 43 | 39 | Ability [1]: 81%
